In one experiment the target is T1, Estrogen receptor (Mus musculus) (UniProt O08537+P19785). The experiment in a line: Relative binding affinity (RBA) against murine cytoplasmic estrogen receptor incubated at 0-4 degree Celsius for 18 hours. The format is protein assay. A digest of the protocol: (§1)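 Competitive binding on murine uterine cytoplasmic extract with 20 nM [3H]estradiol and competitor steroids at 2 nM–20 μM, incubated 18 h at 0–4 °C. RBA = 100 × ratio of […] concentration giving 50% competition for specific binding. Mean of three experiments with SD.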
T1 sequence (O08537 whole entry, looked up): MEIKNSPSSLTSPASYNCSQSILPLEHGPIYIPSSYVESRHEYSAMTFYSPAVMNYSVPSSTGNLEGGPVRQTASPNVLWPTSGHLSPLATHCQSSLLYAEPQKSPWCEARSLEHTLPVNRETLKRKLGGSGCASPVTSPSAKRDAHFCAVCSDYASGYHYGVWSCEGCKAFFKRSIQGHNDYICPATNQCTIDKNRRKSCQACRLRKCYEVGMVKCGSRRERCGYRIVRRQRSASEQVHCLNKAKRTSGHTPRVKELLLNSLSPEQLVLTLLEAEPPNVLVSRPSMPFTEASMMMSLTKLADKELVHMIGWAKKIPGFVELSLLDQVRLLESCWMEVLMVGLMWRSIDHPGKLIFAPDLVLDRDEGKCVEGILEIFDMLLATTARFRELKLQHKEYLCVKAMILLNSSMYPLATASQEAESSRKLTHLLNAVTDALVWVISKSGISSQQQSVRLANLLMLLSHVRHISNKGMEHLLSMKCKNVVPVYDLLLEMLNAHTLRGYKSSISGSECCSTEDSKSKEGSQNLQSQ
T1 sequence (P19785 whole entry, looked up): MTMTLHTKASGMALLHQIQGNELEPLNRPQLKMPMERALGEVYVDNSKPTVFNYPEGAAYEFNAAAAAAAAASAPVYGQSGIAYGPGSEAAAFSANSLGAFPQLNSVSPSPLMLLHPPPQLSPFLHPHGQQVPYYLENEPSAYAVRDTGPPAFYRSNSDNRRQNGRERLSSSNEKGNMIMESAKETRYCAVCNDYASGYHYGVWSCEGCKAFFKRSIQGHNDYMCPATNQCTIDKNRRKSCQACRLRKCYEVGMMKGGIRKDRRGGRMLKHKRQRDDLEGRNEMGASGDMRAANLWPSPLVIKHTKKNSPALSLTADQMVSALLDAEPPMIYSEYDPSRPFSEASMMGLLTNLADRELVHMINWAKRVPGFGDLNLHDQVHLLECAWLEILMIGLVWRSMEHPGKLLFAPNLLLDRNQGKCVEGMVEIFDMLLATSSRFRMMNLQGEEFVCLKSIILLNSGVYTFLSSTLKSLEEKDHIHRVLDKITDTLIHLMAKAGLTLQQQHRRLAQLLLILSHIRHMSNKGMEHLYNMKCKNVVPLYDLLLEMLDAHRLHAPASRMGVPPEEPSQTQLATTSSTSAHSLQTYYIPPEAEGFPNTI
Compound `C=C[C@]1(O)CC[C@H]2[C@@H]3[C@H](C)Cc4cc(O)c(F)cc4[C@H]3CC[C@@]21C` showed an RBA of 33.3.

The compound `C=C[C@]1(O)CC[C@H]2[C@@H]3[C@H](C)Cc4cc(O)ccc4[C@H]3CC[C@@]21C` showed an RBA of 73.1.

Compound `C[C@@H]1Cc2cc(O)ccc2[C@H]2CC[C@@]3(C)[C@@H](CC[C@@]3(O)/C=C\I)[C@H]12` gave an RBA of 44.9.

In turn, `C=C[C@]1(O)CC[C@H]2[C@@H]3CCc4c(ccc(O)c4F)[C@H]3CC[C@@]21C` returned an RBA of 119.

`C[C@]12CC[C@@H]3c4ccc(O)cc4CC[C@H]3[C@@H]1CC[C@@]2(O)/C=C\I` came in with an RBA of 46.7.

Take `C=C[C@]1(O)CC[C@H]2[C@@H]3CCc4cc(O)c(F)cc4[C@H]3CC[C@@]21C`: the RBA stood at 64.3.

For `C[C@@H]1Cc2cc(O)ccc2[C@H]2CC[C@@]3(C)[C@@H](CC[C@@]3(O)/C=C/I)[C@H]12`, the RBA turned out to be 43.2.

For `C=C[C@]1(O)CC[C@H]2[C@@H]3CCc4c(ccc(O)c4F)[C@H]3[C@@H](OC)C[C@@]21C`, the RBA amounted to 16.7.

The compound `CO[C@H]1C[C@@]2(C)[C@@H](CC[C@@]2(O)/C=C\I)[C@@H]2CCc3cc(O)ccc3[C@H]21` registered an RBA of 32.

In turn, `C=C[C@]1(O)CC[C@H]2[C@@H]3CCc4cc(O)ccc4[C@H]3[C@@H](OC)C[C@@]21C` yielded an RBA of 15.3.

With `C=C[C@]1(O)CC[C@H]2[C@@H]3[C@H](C)Cc4c(ccc(O)c4F)[C@H]3CC[C@@]21C`, the RBA amounted to 62.4.

Consider `C[C@]12CC[C@@H]3c4ccc(O)cc4CC[C@H]3[C@@H]1CC[C@@]2(O)/C=C/I`, for which the RBA worked out at 39.7.

Compound `CO[C@H]1C[C@@]2(C)[C@@H](CC[C@@]2(O)/C=C/I)[C@@H]2CCc3cc(O)ccc3[C@H]21` had an RBA of 27.7.

In turn, `C=C[C@]1(O)CC[C@H]2[C@@H]3CCc4cc(O)c(F)cc4[C@H]3[C@@H](OC)C[C@@]21C` gave an RBA of 15.9.

The next experiment addresses T1, Estrogen receptor (Mus musculus). Put plainly: Relative binding affinity (RBA) for murine cytoplasmic estrogen receptor at 4C for 18 hr. It counts as protein assay. A digest of the protocol: as §1
`C#C[C@]1(O)CC[C@H]2[C@@H]3CCc4c(ccc(O)c4F)[C@H]3CC[C@@]21C`: the RBA came out at 119.

For the next experiment the target is unchanged. Put plainly: Relative binding affinity (RBA) for murine cytoplasmic estrogen receptor at 4C for 2 hr. The format is protein assay. A digest of the protocol:
(§2)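 Murine uterine cytoplasmic extract incubated 2 h at 4 °C or at 25 °C with 20 nM [3H]estradiol and competitors at 2 nM–20 μM. RBA is taken as 100 × the ratio of competitor to unlabeled estradiol concentration needed for 50% competition of specific [3H]estradiol binding.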
The compound `C#C[C@]1(O)CC[C@H]2[C@@H]3CCc4c(ccc(O)c4F)[C@H]3CC[C@@]21C` showed an RBA of 80.

For the next experiment the target is unchanged. Put plainly: Relative binding affinity (RBA) for murine cytoplasmic estrogen receptor at 25 degree C for 2 hr. It counts as protein assay. In a few lines: as §2
For the compound `C#C[C@]1(O)CC[C@H]2[C@@H]3CCc4c(ccc(O)c4F)[C@H]3CC[C@@]21C`, the RBA was 166.

Values taken from ChEMBL document CHEMBL1126849, “Synthesis of A-ring fluorinated derivatives of (17 alpha,20E/Z)-[125I]iodovinylestradiols: effect on receptor binding and receptor-mediated target tissue uptake” (J Med Chem, 1993).
